Measured values published in ChEMBL document CHEMBL3098105, “7,7'-Diazaindirubin--a small molecule inhibitor of casein kinase 2 in vitro and in cells” (Bioorg Med Chem, 2014).

Assays:
[1] = target: Insulin receptor (Homo sapiens) (UniProt P06213); experiment: Inhibition of human IR assessed as residual activity at 1 uM relative to control
[2] = target: Serine/threonine-protein kinase NLK (Homo sapiens) (UniProt Q9UBE8); experiment: Inhibition of human NLK assessed as residual activity at 1 uM relative to control
[3] = target: Vascular endothelial growth factor receptor 2 (Homo sapiens) (UniProt P35968); experiment: Inhibition of human KDR assessed as residual activity at 1 uM relative to control
SR = experiment: Antiproliferative activity against human SR cells after 3 days by sulforhodamine B assay; type: functional; conditions: 72 h
MCF7 = experiment: Cell cycle arrest in human MCF7 cells assessed as accumulation at G1 phase at 1 uM after 24 hrs using propidium iodide staining by FACS analysis (reference value: 57.74%); type: functional
[4] = target: Ribosomal protein S6 kinase alpha-2 (Homo sapiens) (UniProt Q15349); experiment: Inhibition of human Rsk3 assessed as residual activity at 1 uM relative to control
Sequence of Ribosomal protein S6 kinase alpha-2 (Homo sapiens) (Q15349 whole entry): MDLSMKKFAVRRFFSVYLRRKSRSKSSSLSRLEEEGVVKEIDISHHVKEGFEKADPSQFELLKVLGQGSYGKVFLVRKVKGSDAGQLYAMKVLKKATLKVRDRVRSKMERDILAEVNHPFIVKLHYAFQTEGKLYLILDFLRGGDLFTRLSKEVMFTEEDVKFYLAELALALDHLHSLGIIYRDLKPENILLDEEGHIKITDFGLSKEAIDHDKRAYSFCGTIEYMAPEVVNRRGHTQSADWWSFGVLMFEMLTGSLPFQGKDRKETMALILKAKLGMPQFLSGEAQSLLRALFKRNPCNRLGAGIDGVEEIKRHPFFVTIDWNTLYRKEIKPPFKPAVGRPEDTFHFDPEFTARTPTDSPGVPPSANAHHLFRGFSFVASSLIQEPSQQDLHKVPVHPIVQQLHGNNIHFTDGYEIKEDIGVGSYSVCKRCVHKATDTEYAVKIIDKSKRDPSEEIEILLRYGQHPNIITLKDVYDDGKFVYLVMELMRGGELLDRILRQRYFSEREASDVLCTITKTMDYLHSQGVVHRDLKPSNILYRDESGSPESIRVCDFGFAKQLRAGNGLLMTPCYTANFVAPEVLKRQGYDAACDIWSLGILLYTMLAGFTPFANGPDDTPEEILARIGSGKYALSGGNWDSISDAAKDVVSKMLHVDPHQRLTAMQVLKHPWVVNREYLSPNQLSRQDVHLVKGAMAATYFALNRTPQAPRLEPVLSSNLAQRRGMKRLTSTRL

[5] = target: Focal adhesion kinase 1 (Homo sapiens) (UniProt Q05397); experiment: Inhibition of human FAK assessed as residual activity at 1 uM relative to control
Sequence of Focal adhesion kinase 1 (Homo sapiens) (Q05397 2-1052 limits assumed): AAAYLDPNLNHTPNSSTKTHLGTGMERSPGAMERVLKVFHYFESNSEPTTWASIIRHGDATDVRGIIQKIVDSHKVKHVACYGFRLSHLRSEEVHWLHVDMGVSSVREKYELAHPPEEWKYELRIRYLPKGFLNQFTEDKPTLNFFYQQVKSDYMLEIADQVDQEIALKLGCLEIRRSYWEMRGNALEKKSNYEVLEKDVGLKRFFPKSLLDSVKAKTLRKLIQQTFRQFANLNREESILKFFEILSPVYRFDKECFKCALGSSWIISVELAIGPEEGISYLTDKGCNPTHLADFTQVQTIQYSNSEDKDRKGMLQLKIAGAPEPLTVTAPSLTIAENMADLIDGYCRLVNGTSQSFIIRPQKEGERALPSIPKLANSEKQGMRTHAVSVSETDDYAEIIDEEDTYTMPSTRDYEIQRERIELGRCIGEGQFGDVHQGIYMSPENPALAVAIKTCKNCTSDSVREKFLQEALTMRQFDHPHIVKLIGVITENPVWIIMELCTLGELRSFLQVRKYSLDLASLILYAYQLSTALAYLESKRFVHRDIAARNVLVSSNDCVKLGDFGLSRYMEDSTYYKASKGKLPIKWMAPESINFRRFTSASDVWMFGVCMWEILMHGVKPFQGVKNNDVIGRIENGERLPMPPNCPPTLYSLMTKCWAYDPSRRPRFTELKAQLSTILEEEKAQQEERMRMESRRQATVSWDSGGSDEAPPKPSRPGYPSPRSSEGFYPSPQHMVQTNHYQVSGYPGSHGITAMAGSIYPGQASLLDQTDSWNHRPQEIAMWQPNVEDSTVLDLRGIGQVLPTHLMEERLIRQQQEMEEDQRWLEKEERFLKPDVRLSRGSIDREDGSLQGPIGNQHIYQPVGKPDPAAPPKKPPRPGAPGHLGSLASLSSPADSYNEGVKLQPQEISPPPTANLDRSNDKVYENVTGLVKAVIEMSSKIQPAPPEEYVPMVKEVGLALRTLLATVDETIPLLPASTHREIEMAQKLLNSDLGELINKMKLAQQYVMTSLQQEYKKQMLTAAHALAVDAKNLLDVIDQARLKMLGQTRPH

[6] = target: Protein-tyrosine kinase 2-beta (Homo sapiens) (UniProt Q14289); experiment: Inhibition of human Pyk2 assessed as residual activity at 1 uM relative to control
[7] = Antiproliferative activity against human HOP92 cells after 3 days by sulforhodamine B assay; type: functional; conditions: HOP-92, 72 h
Method in brief: (§1)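 Tested in the NCI 60 cell line panel. GI50 is the concentration giving 50% inhibition of cell growth, and values are the mean of two series of tests.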

[8] = target: Rho-associated protein kinase 1 (Homo sapiens) (UniProt Q13464); experiment: Inhibition of human ROCK-1 assessed as residual activity at 1 uM relative to control
[9] = target: Ephrin type-A receptor 1 (Homo sapiens) (UniProt P21709); experiment: Inhibition of human EphA1 assessed as residual activity at 1 uM relative to control
MDA-MB-468 = experiment: Antiproliferative activity against human MDA-MB-468 cells after 3 days by sulforhodamine B assay; type: functional; conditions: MDA-MB-468, 72 h; method in brief: as §1
[10] = target: Vascular endothelial growth factor receptor 3 (Homo sapiens) (UniProt P35916); experiment: Inhibition of human Flt4 assessed as residual activity at 1 uM relative to control
[11] = target: Aurora kinase B (Homo sapiens) (UniProt Q96GD4); experiment: Inhibition of Aurora-B (unknown origin) assessed as residual activity at 1 uM relative to control
Sequence of Aurora kinase B (Homo sapiens) (Q96GD4 whole entry): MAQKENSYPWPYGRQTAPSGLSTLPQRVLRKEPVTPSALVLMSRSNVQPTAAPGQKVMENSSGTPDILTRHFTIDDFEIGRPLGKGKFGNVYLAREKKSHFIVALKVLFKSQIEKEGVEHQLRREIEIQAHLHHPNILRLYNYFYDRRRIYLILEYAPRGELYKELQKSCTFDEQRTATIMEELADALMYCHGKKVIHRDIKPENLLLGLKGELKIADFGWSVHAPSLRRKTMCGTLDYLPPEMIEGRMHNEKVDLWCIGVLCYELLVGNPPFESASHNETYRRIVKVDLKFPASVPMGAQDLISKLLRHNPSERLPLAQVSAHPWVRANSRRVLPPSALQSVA

[12] = target: ALK tyrosine kinase receptor (Homo sapiens) (UniProt Q9UM73); experiment: Inhibition of human ALK assessed as residual activity at 1 uM relative to control
[13] = target: Fibroblast growth factor receptor 3 (Homo sapiens) (UniProt P22607); experiment: Inhibition of human FGFR3 assessed as residual activity at 1 uM relative to control
[14] = target: Dual specificity protein kinase CLK3 (Homo sapiens) (UniProt P49761); experiment: Inhibition of human CLK3 assessed as residual activity at 1 uM relative to control
Sequence of Dual specificity protein kinase CLK3 (Homo sapiens) (P49761 whole entry, looked up): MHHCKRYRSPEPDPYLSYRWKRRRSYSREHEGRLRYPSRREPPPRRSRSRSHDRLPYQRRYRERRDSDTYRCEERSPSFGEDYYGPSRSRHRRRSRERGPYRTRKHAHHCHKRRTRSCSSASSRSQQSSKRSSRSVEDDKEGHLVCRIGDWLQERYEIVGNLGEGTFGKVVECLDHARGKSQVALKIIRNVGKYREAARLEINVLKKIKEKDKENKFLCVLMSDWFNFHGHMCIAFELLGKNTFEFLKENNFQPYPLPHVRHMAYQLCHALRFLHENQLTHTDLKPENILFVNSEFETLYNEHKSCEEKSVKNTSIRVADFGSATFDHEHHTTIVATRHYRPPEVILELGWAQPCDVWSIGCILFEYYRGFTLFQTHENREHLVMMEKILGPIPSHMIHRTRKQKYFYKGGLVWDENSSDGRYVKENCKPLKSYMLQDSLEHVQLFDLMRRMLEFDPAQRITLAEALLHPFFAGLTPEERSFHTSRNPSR

KM12 = experiment: Antiproliferative activity against human KM12 cells after 3 days by sulforhodamine B assay; type: functional; conditions: KM12, 72 h; method in brief: as §1
[15] = target: Mitogen-activated protein kinase kinase kinase 5 (Homo sapiens) (UniProt Q99683); experiment: Inhibition of human ASK1 assessed as residual activity at 1 uM relative to control
[16] = target: Ephrin type-B receptor 1 (Homo sapiens) (UniProt P54762); experiment: Inhibition of human EphB1 assessed as residual activity at 1 uM relative to control
K562 = experiment: Antiproliferative activity against human K562 cells after 3 days by sulforhodamine B assay; type: functional; conditions: K562, 72 h; method in brief: as §1
[17] = Antiproliferative activity against human LXFL 529L cells after 3 days by SRB assay; type: functional, cell-based; conditions: 72 h
Method in brief: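 Cells grown at 37 °C, 5% CO2, with 10% heat-inactivated FBS: LXFL529L in RPMI 1640, MCF7 and HT29 in DMEM. Seeded, allowed 24 h growth, then exposed to the drug at various concentrations for 3 days in serum medium. Fixed with TCA for 1 h at 4 °C, stained with 0.4% SRB, eluted in 10 mM Tris pH 10.5, read at 570 nm as % T/C. IC50 taken from dose–response curves of at least three independent experiments.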

[18] = target: Receptor-interacting serine/threonine-protein kinase 2 (Homo sapiens) (UniProt O43353); experiment: Inhibition of human RIPK2 assessed as residual activity at 1 uM relative to control
[19] = target: Serine/threonine-protein kinase tousled-like 2 (Homo sapiens) (UniProt Q86UE8); experiment: Inhibition of human TLK2 assessed as residual activity at 1 uM relative to control
[20] = target: Proto-oncogene tyrosine-protein kinase receptor Ret (Homo sapiens) (UniProt P07949); experiment: Inhibition of human Ret assessed as residual activity at 1 uM relative to control
[21] = target: T1, Serine/threonine-protein kinase Chk1 (Homo sapiens) (UniProt O14757); experiment: Inhibition of human CHK1 assessed as residual activity at 1 uM relative to control
T1 sequence (whole entry): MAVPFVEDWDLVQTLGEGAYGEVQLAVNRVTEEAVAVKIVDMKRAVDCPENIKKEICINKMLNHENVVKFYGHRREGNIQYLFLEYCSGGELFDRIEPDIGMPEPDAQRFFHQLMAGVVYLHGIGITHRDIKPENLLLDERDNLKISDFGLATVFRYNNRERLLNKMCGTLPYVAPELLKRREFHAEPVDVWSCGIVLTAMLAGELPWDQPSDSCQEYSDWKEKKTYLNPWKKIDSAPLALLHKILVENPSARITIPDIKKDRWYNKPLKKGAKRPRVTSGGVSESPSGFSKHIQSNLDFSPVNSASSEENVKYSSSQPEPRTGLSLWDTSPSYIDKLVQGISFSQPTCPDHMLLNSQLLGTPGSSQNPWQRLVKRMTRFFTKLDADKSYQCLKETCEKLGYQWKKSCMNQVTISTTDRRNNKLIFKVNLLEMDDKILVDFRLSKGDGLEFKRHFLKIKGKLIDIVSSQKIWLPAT

[22] = target: Tyrosine-protein kinase SYK (Homo sapiens) (UniProt P43405); experiment: Inhibition of human Syk assessed as residual activity at 1 uM relative to control
[23] = target: Proto-oncogene tyrosine-protein kinase ROS (Homo sapiens) (UniProt P08922); experiment: Inhibition of human Ros assessed as residual activity at 1 uM relative to control
Sequence of Proto-oncogene tyrosine-protein kinase ROS (Homo sapiens) (P08922 whole entry): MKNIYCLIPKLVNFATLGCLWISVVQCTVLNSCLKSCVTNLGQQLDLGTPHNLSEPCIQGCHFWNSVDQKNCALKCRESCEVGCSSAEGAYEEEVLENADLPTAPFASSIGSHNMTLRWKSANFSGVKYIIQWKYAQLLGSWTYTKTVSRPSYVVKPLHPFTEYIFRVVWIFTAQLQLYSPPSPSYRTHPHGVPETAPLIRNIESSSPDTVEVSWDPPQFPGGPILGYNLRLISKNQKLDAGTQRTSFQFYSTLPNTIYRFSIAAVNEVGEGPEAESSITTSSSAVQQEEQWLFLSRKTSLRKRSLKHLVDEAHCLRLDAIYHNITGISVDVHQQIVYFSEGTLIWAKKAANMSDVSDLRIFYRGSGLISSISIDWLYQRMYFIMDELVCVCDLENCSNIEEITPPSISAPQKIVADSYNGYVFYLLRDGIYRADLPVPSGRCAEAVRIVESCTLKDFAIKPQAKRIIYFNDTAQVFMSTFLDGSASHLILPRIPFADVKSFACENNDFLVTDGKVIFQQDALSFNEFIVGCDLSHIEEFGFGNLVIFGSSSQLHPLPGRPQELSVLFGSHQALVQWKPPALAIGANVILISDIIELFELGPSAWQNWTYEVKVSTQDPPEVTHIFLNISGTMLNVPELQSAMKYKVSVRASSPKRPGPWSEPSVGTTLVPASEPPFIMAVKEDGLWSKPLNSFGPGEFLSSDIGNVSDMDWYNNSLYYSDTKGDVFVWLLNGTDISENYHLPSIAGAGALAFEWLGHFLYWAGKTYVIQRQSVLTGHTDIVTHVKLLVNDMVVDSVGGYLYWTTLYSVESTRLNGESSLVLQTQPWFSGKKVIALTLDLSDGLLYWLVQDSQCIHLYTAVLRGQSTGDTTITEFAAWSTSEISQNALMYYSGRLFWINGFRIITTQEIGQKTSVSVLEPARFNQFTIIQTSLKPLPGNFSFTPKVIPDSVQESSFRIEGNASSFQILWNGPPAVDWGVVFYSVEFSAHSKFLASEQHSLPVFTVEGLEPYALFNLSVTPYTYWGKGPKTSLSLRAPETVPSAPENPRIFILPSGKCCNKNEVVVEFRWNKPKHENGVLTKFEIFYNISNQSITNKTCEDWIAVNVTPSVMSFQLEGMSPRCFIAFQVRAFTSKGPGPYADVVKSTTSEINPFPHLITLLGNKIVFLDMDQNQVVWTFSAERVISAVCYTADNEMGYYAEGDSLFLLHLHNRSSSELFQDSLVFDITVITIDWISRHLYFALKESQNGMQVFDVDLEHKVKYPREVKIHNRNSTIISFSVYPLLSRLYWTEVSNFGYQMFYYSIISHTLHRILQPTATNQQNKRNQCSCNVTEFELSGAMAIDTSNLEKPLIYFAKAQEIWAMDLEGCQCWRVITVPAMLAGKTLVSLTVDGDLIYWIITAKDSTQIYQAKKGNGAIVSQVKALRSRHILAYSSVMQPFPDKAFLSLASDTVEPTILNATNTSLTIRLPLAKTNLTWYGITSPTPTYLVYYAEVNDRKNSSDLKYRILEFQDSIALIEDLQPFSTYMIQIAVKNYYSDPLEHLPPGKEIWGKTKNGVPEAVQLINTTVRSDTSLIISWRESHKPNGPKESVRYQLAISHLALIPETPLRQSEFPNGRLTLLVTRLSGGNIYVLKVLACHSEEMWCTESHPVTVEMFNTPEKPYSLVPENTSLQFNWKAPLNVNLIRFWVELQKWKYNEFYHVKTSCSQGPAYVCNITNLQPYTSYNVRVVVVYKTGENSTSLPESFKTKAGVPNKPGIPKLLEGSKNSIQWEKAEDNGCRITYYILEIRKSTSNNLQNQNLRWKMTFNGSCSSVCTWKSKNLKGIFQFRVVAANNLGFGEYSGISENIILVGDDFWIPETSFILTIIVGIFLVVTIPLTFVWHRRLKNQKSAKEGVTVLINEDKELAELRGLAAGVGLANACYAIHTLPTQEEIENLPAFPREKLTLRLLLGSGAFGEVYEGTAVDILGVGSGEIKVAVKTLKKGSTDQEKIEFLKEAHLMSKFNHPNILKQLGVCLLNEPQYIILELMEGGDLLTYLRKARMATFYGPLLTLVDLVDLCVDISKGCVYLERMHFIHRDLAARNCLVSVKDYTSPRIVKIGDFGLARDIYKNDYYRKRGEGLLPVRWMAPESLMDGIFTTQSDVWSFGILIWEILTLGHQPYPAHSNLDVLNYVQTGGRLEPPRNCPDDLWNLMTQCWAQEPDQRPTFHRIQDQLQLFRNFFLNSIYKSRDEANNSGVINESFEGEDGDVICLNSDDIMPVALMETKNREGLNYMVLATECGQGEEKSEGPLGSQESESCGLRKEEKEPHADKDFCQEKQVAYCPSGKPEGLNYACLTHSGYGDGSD

[24] = target: Serine/threonine-protein kinase ULK3 (Homo sapiens) (UniProt Q6PHR2); experiment: Inhibition of human ULK3 assessed as residual activity at 1 uM relative to control
[25] = target: Insulin-like growth factor 1 receptor (Homo sapiens) (UniProt P08069); experiment: Inhibition of IGF1-R (unknown origin) assessed as residual activity at 1 uM relative to control
COLO 205 = experiment: Antiproliferative activity against human COLO205 cells after 3 days by sulforhodamine B assay; type: functional; conditions: COLO 205, 72 h; method in brief: as §1

Activity [1]: 98% | Activity [2]: 123% | Activity [3]: 76% | Activity [4]: 72% | Activity [5]: 110% | Activity [6]: 119% | Activity [8]: 80% | Activity [9]: 111% | GI50 (MDA-MB-468): 1.14 µM | Activity [10]: 68% | Activity [11]: 108% | Activity [12]: 97% | Activity [13]: 126% | Activity [14]: 86% | Activity [15]: 136% | Activity [16]: 114% | GI50 (K562): 2.26 µM | Activity [18]: 85% | Activity [19]: 103% | Activity [20]: 107% | Activity [21]: 107% | Activity [22]: 91% | Activity [23]: 102% | Activity [24]: 100% | Activity [25]: 94% | GI50 (COLO 205): 0.372 µM
Structure (SMILES): O=C1Nc2ncccc2/C1=C1/Nc2ncccc2C1=O
GI50 (SR): 2.73 µM | Activity (MCF7): 63.05% | GI50 [7]: 3.04 µM | GI50 (KM12): 0.387 µM | IC50 [17]: 0.06 µM
